Data set [1] relates to MDCK. The experiment in a line: Cytotoxicity against MDCK cells after 48 hrs by methylene blue dye-based spectroscopy relative to control. Type of data set: cell-based, Canis lupus familiaris. To be noted: dog. The method, boiled down:
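MDCK cells. CC50 is the compound concentration that kills half of the cell population.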

The nature of data set [2]: Inhibition of influenza A virus H1N1 endonuclease N-terminal domain of PA-subunit expressed in Escherichia coli BL21(DE3) using FAM-AAT CGC AGG CAG CAC TC-TAM as substrate by FRET assay. The method, boiled down: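 Recombinant PA_N construct from pH1N1 2009 influenza in a FRET read-out of endonuclease cleavage. Compounds were first screened at 200 μM, then run in dose-response to derive IC50.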

In data set [3] the test system is Influenza A virus. Kind of data set: Antiviral activity against Influenza A virus (A/Puerto Rico/8/1934(H1N1)) infected in MDCK cells assessed as inhibition of virus-induced cytopathic effect after 48 hrs by CellTitre-Glo assay. Format: functional, organism-based. In a few lines:
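MDCK cells infected with PR8 H1N1. IC50 is the compound concentration at which half of the infected cells survive. Only compounds with CC50 above 50 μM in MDCK cells were tested.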
(In general: Damage to the host cells serves as the signal in cytopathic effect assays.)

The mark [4] stands for this setting: Influenza A virus, A/Puerto Rico/8/1934(H1N1), MDCK, 48 h, read-out: IC50.

The structures appear in SMILES notation. Where only a bound is given, the exact number is not on record here.

As for `O=C(Cc1ccccc1)c1ccc(O)c(O)c1O`, the 50% cytotoxic concentration (CC50) in data set [1] (read-out: CC50) was 18.1 µM. 1.5 µM corresponded to half-maximal inhibition in data set [2] (IC50).
With `O=C(N/N=C\c1cccc(Cl)c1Cl)c1ccc(O)c(O)c1`, in data set [1] (read-out: CC50), the CC50 turned out to be 6.8 µM. The compound also returned a 50% inhibitory concentration (IC50) in data set [2] of 0.7 µM.
Consider `Cc1ccccc1/C=N\NC(=O)c1ccc(O)c(O)c1`, for which the CC50 in data set [1] (read-out: CC50) was > 50 µM. For the same compound, the figures for the IC50 in data set [3] (setting [4]) and in data set [2] were > 50 µM and 1.9 µM, respectively.
Regarding `COc1ccccc1N1CCN(/N=C/c2ccc(O)c(O)c2)CC1`, the CC50 in data set [1] (read-out: CC50) turned out to be 13 µM. The compound further returned an IC50 in data set [2] of 2 µM.
With `C/C(=N/NC(=O)c1ccc(O)c(O)c1)c1ccc(C)cc1`, the 50% cytotoxic concentration (CC50) in data set [1] (read-out: CC50) is > 50 µM. Besides, the IC50 in data set [3] (setting [4]) is > 50 µM; in data set [2], 2.1 µM.
For `O=C(N/N=C\c1ccc(/C=N/NC(=O)c2ccc(O)c(O)c2)cc1)c1ccc(O)c(O)c1`, the cytotoxic concentration (CC50) result in data set [1] is listed as “ND(Insoluble)”. Moreover, the IC50 result is “ND(Insoluble)” in data set [3] (mdck) and 23 µM in data set [2].
Regarding `O=C1CC2(CCCCC2)Oc2c1ccc(O)c2O`, the CC50 in data set [1] (read-out: CC50) was > 100 µM. The results for the 50% inhibitory concentration (IC50) in data set [3] (setting [4]) and in data set [2] were > 100 µM and 8 µM, respectively.
As to `CC(=O)N1CCC2(CC1)CC(=O)c1ccc(O)c(O)c1O2`, the CC50 in data set [1] (read-out: CC50) was > 100 µM. Moreover, the values for the half-maximal inhibitory concentration (IC50) in data set [3] (setting [4]) and in data set [2] were > 100 µM and 46 µM, respectively.
On to `O=C(Cc1ccccc1Cl)c1ccc(O)c(O)c1O`, for which the CC50 in data set [1] (read-out: CC50) is > 50 µM. Besides, the IC50 in data set [3] (setting [4]) was > 50 µM; in data set [2], 5 µM.
Regarding `Cc1ccccc1CC(=O)c1ccc(O)c(O)c1O`, the cytotoxic concentration (CC50) in data set [1] (read-out: CC50) was determined as 21 µM. The compound further showed an IC50 in data set [2] of 11 µM.
As for `O=C(N/N=C\c1ccccc1Cl)c1cc(O)c(O)c(O)c1`, in data set [1] (read-out: CC50), the CC50 is > 100 µM. Further, the results for the IC50 in data set [3] (setting [4]) and in data set [2] were 18 µM and 14 µM, respectively.
Take `COc1ccc(NC(=O)/C(O)=C/C(=O)c2ccc(C)cc2)cc1`: the CC50 in data set [1] (read-out: CC50) is > 50 µM. The IC50 in data set [3] (setting [4]) is > 50 µM; in data set [2] it was 0.6 µM.
For `COc1ccc(NC(=O)/C(O)=C/C(=O)c2ccc(Cl)cc2)cc1`, the half-maximal cytotoxic concentration (CC50) in data set [1] (read-out: CC50) is > 100 µM. Besides, the concentration for half-maximal inhibition (IC50) in data set [3] (setting [4]) is > 50 µM; in data set [2] it was 0.74 µM.
For `O=C(/N=C1/C(=O)Nc2ccc(Br)cc21)/C(O)=C/C(=O)c1ccc(Cl)cc1`, in data set [1] (read-out: CC50), the cytotoxic concentration (CC50) is > 50 µM. In data set [2], inhibition was half-maximal at 23 µM (IC50).
Consider `Cc1ccc(C(=O)/C=C(O)/C(O)=C/C(=O)c2ccc(C)cc2)cc1`, for which the CC50 in data set [1] (read-out: CC50) was > 50 µM. Moreover, the 50% inhibitory concentration (IC50) in data set [3] (setting [4]) came to 23 µM; in data set [2], 6 µM.
Regarding `O=C(/C=C(O)/C(O)=C/C(=O)c1ccc(Cl)cc1)c1ccc(Cl)cc1`, in data set [1] (read-out: CC50), the cytotoxic concentration (CC50) was > 100 µM. Further, the 50% inhibitory concentration (IC50) in data set [3] (setting [4]) is > 50 µM; in data set [2] it was 11.7 µM.

As a reminder, the CC50 is the concentration at which the toxic effect on the cells reaches its halfway point. In general, IC50 refers to the midpoint of a concentration-inhibition curve.
